In ChEMBL document CHEMBL1158697, “Synthesis and biological evaluation of a natural ester sintenin and its synthetic analogues” (J Nat Prod, 2005):

What was measured:
HeLa = assay: Cytotoxicity against human HeLa cells after 72 hrs by MTT assay; format: functional, cell-based
How it was run: (§1)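 Cells allowed to attach as monolayers, then exposed to compounds at various concentrations in culture medium for 72 h; controls got deionized water (compound stock solvent). MTT added ([…]) for 3 h, supernatant removed, cells dissolved in DMSO, absorbance at 570 nm. CC50 = concentration reducing MTT signal 50% versus untreated controls.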

[1] = Cytotoxicity against human Bel7404 cells after 72 hrs by MTT assay; format: functional, cell-based; details: BEL-7404, 72 h; how it was run: as §1
A549 = assay: Cytotoxicity against human A549 cells after 72 hrs by MTT assay; format: functional, cell-based; details: A549, 72 h; how it was run: as §1
CNE = assay: Cytotoxicity against human CNE cells after 72 hrs by MTT assay; format: functional, cell-based; how it was run: as §1
KB = assay: Cytotoxicity against human KB cells after 72 hrs by MTT assay; format: functional, cell-based; how it was run: as §1
PC-3 = assay: Cytotoxicity against human PC3 cells after 72 hrs by MTT assay; format: functional, cell-based; details: PC-3, 72 h; how it was run: as §1
[2] = Inhibition of alpha glucosidase
How it was run: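 α-Glucosidase (25 µL at 0.2 U/mL) with p-nitrophenyl-α-D-glucopyranoside (25 µL of 23.2 mM), sample at various concentrations, in 67 mM phosphate buffer pH 6.8. Reaction stopped with 1 M Na2CO3; p-nitrophenol release read at 405 nm. Blanks lacked enzyme; negative control had buffer instead of sample; acarbose as positive control. Percent inhibition from corrected ODs; IC50 calculated from this.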

With `COc1ccc(/C=C/COC(=O)/C=C/c2ccc(O)cc2)cc1` the IC50 (HeLa) was 95 µM, the IC50 [1] was 193 µM and the IC50 (A549) was 72 µM. For the same molecule, the IC50 (CNE) was 40 µM, the IC50 (KB) was 143 µM and the IC50 (PC-3) was 88 µM.
In the case of `COc1ccc(/C=C/COC(=O)/C=C/c2ccc(OC)c(OC)c2)cc1OC`, the IC50 (HeLa) is reported as 86.7 µM, the IC50 [1] is reported as 136 µM and the IC50 (A549) is reported as 181 µM. For the same molecule, the IC50 (CNE) was over 100 µg/mL, the IC50 (KB) was 133 µM and the IC50 (PC-3) was 92 µM.
Work on `COc1ccc(/C=C/COC(=O)/C=C/c2cc(OC)c(OC)c(OC)c2)cc1OC` yielded an IC50 (HeLa) of 64 µM, an IC50 [1] of 212 µM and an IC50 (A549) of 172 µM. The IC50 (CNE) was over 100 µg/mL, the IC50 (KB) was over 100 µg/mL and the IC50 (PC-3) was 80 µM.
Molecule `O=C(/C=C/c1ccc(O)c(O)c1)OC/C=C/c1ccccc1` has an IC50 (HeLa) of 171 µM, an IC50 [1] of 91 µM and an IC50 (A549) of 71 µM. It also gave an IC50 (CNE) of 214 µM, an IC50 (KB) of 54 µM and an IC50 (PC-3) of 123 µM. The IC50 [2] was 97 µM.
In the case of `O=C(CCc1ccc(O)c(O)c1)OCCCc1ccccc1`, the IC50 (HeLa) is reported as 171 µM, the IC50 [1] is reported as over 100 µg/mL and the IC50 (A549) is reported as 138 µM. The IC50 (CNE) was 235 µM, the IC50 (KB) was 125 µM and the IC50 (PC-3) was 189 µM. It also gave an IC50 [2] of 73 µM.
`COCOc1ccc(/C=C/C(=O)OC/C=C/c2ccccc2)cc1OCOC` showed an IC50 (HeLa) of over 1000 µM, an IC50 [1] of over 100 µg/mL and an IC50 (A549) of over 100 µg/mL. It also gave an IC50 (CNE) of over 100 µg/mL, an IC50 (KB) of 202 µM and an IC50 (PC-3) of over 1000 µM.
`COc1ccc(CCCOC(=O)CCc2ccc(O)cc2)cc1` gave an IC50 (HeLa) of over 100 µg/mL, an IC50 [1] of 108 µM and an IC50 (A549) of 186 µM. It also gave an IC50 (CNE) of 287 µM, an IC50 (KB) of 820 µM and an IC50 (PC-3) of 283 µM.
`COc1ccc(/C=C/C(=O)OC/C=C/c2ccc(OC)c(OC)c2)cc1` gave an IC50 (HeLa) of 167 µM, an IC50 [1] of over 100 µg/mL and an IC50 (A549) of over 100 µg/mL. For the same molecule, the IC50 (CNE) was over 100 µg/mL, the IC50 (KB) was over 100 µg/mL and the IC50 (PC-3) was 181 µM.
`C[C@H]1O[C@H](O[C@H]2[C@H](O)[C@@H](O)[C@@H](O[C@H]3[C@H](O)[C@@H](O)C(O)O[C@@H]3CO)O[C@@H]2CO)[C@H](O)[C@@H](O)[C@@H]1N[C@H]1C=C(CO)[C@@H](O)[C@H](O)[C@H]1O` (stereo partly drawn) [ACARBOSE] showed an IC50 [2] of 680 µM.
In the case of `COc1ccc(CCCOC(=O)CCc2cc(OC)c(OC)c(OC)c2)cc1OC`, the IC50 (HeLa) is reported as over 100 µg/mL, the IC50 [1] is reported as over 100 µg/mL and the IC50 (A549) is reported as over 100 µg/mL. For the same molecule, the IC50 (CNE) was over 100 µg/mL, the IC50 (KB) was 124 µM and the IC50 (PC-3) was 104 µM.
Work on `COc1cc(/C=C/COC(=O)/C=C/c2cc(OC)c(OC)c(OC)c2)cc(OC)c1OC` yielded an IC50 (HeLa) of 43 µM, an IC50 [1] of over 100 µg/mL and an IC50 (A549) of 180 µM. For the same molecule, the IC50 (CNE) was 50 µM, the IC50 (KB) was 206 µM and the IC50 (PC-3) was 189 µM. The IC50 [2] was 110 µM.
`COc1ccc(/C=C/COC(=O)/C=C/c2ccc([N+](=O)[O-])cc2)cc1OC` gave an IC50 (HeLa) of over 100 µg/mL, an IC50 [1] of over 100 µg/mL and an IC50 (A549) of over 100 µg/mL. For the same molecule, the IC50 (CNE) was over 100 µg/mL, the IC50 (KB) was 165 µM and the IC50 (PC-3) was 212 µM.
In the case of `COCOc1ccc(/C=C/C(=O)OC/C=C/c2ccc(OC)cc2)cc1`, the IC50 (HeLa) is reported as 46 µM, the IC50 [1] is reported as over 100 µg/mL and the IC50 (A549) is reported as over 100 µg/mL. For the same molecule, the IC50 (CNE) was over 100 µg/mL, the IC50 (KB) was over 100 µg/mL and the IC50 (PC-3) was 226 µM.
`O=C(/C=C/c1ccc(O)cc1)OC/C=C/c1ccccc1` gave an IC50 (HeLa) of 160 µM, an IC50 [1] of over 100 µg/mL and an IC50 (A549) of 120 µM. For the same molecule, the IC50 (CNE) was 162 µM, the IC50 (KB) was over 100 µg/mL and the IC50 (PC-3) was 143 µM. It also gave an IC50 [2] of 65 µM.
